These results are taken from PubChem BioAssay.

A short description of test [1]: inhibitors of TNFa-induced NFkB p65 translocation, primary screen, imaging, HUVEC, MLSMR starter and 10KST1 sets (AID 438;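 active = inhibition above 20% together with a positive visual image hit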;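 note: compound added about 3h40 before a 20 min TNFalpha stimulation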;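 for inhibition: signal is the nuclear over cytoplasmic p65 intensity ratio per well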). The note with it: HUVEC TNFa-induced p65 nuclear translocation; cell count: measured here: nuclei count (cytotoxicity indicator), at 2.08 µM; inhibition: at 2 µM, stronger effect = higher value, 0% TNFa-plus-vehicle, 100% no-TNFa wells.
The nature of test [2]: endothelial E-selectin expression blockers – imaging, HUVEC, immunofluorescence, MLSMR starter and 10KST1 sets, primary screen (AID 487;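 active = visually confirmed hit in the image check and inhibition above 20%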;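 for inhibition: signal is fraction of cell area covered by stained E-selectin grains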;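 for nuclei count: 100% = median nuclei count of all wells on the same plate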). The conditions noted are these: HUVEC TNFalpha-induced E-selectin immunofluorescence imaging, at 2 µM; inhibition: stronger effect = higher value; nuclei count: measured here: cell number, toxicity.
A short description of test [3]: Primary imaging screen for DUSP6 inhibitors that restore phospho-Erk in transfected HeLa cells, chemical complementation (AID 609;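 active = compounds giving at least 50% inhibition in the cell-based MKP-3 phosphatase rescue imaging test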;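 for inhibition: phospho-Erk level distribution per well compared with pooled transfected vehicle control wells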). The conditions noted are these: HeLa MKP-3 transfected, phospho-Erk imaging KS statistic, at 10 µM, cells stimulated with TPA for 15 min.
Test [4] has as its target Dual specificity protein phosphatase 6 (Homo sapiens) (UniProt Q16828). The test is described as above. The conditions noted are these: HeLa MKP-3 transfected, phospho-Erk imaging KS statistic; at 10 µM; stronger effect = higher value; cells stimulated with TPA for 15 min.
The target of test [5] is Voltage-gated potassium channel subunit beta-2 (Rattus norvegicus) (UniProt P62483). Nature of the test: inhibitors of rat Kvbeta2 reductase activity – biochemical, NADPH fluorescence, primary screen (AID 622;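 active = fluorescence slope higher than the sample average by over 3 SD, cut at about -0.22 in these data, passing the limit was not always enough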;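 note: slope of raw intensity against log time taken from 70 to 1610 s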). The conditions noted are these: recombinant KvBeta, 4-cyanobenzaldehyde reduction, at 10 µM, stronger effect = higher value.
The target is the same in test [6]. Nature of the test: enhancers of rat Kvbeta2 NADPH turnover – biochemical, NADPH fluorescence, primary screen (AID 623).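 Note: fluorescence intensity change per second fitted from 20 to 320 s.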 The note with it: Recombinant KvBeta, NADPH fluorescence decrease slope, 10 min; at 10 µM; stronger effect = lower value.
In test [7] the target is Alpha-2C adrenergic receptor (Homo sapiens) (UniProt P18825). Nature of the test: compounds altering alpha2C-coupled GIRK flux – cell-based, HEK293 alpha2C/GIRK1/2, thallium flux, primary screen (AID 624;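 active = fluorescence slope after compound addition differing from the mean of all screened samples at 99.7% confidence, in either direction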;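 note: slope of fluorescence ratio to pre-addition baseline per second over 15 to 24 s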). The conditions noted are these: thallium flux BTC fluorescence, at 10 µM, actives lie on both sides.
A short description of test [8]: inhibitors of larval lipid processing in zebrafish, primary screen, whole organism, PED6 fluorescence, gall bladder and intestine (AID 686;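 active = a full or partial loss of lipid-probe fluorescence in the fish gall bladder, intestine or both, judged by eye; inactive = no fluorescence loss, or compound toxic to the fish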;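 note: larvae 5 to 7 days old with five fish per well; signal comes from phospholipase A2 cleavage of quenched PED6 carried via bile; overnight exposure to compound and PED6 before scoring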). The note with it: Zebrafish larvae PED6 lipid processing, fluorescence scoring; screened at 20 µM (by protocol). A digest of the protocol: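 Test system – live zebrafish larvae aged 5-7 days, whole organism · Buffer or medium – E3 fish medium · Reagent – quenched phospholipase substrate PED6, 100 nM final, ingested by larvae · Doses – 20 µM single dose · Incubation – overnight compound and PED6 incubation · Technique – visual fluorescence microscopy scoring of gall bladder, gut · Read-out basis – visual per-well fluorescence inhibition score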

Test [9] in a line: loss of swimming-algae plug formation – whole organism, Chlamydomonas reinhardtii, WT vs cilia-less mutant, absorbance, 96-well, primary screen (AID 463189;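 active = inhibition at or above 50% relative to wild type and mutant plate controls; inactive = inhibition below 50%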;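 note: 0% = wild type cc124 cells in DMSO and 100% = ciliumless bld1 mutant cells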). The conditions noted are these: Chlamydomonas reinhardtii gravitaxis, OD600 absorbance, 2 days; at 10 µM; stronger effect = higher value.
Setting [10] is: measured here: cell density z-score.
[11] abbreviates: measured here: nuclear c-Myc green intensity z-score.
[12] abbreviates: measured here: nuclear pErk red intensity z-score, stronger effect = higher value.

The source made the active and inactive calls.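 Rule for the calls, unless noted: active = NADPH fluorescence slope more negative than the mean of all samples by about 3 SD, 99.7% confidence; inactive = the rest.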

Sequence of Alpha-2C adrenergic receptor (Homo sapiens) (P18825 whole entry, looked up): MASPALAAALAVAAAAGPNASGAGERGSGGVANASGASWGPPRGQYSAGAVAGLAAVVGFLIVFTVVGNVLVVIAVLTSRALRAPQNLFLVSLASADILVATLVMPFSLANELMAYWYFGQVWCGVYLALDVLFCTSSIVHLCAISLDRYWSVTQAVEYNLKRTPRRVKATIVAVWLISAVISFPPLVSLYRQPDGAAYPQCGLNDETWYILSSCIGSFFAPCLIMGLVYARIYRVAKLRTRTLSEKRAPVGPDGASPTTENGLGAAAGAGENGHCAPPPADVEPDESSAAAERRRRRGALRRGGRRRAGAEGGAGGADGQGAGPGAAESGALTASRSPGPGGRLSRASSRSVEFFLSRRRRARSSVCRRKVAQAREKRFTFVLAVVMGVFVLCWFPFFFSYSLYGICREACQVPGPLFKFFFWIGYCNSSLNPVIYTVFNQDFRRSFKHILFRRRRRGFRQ
Sequence of Voltage-gated potassium channel subunit beta-2 (Rattus norvegicus) (P62483 whole entry, looked up): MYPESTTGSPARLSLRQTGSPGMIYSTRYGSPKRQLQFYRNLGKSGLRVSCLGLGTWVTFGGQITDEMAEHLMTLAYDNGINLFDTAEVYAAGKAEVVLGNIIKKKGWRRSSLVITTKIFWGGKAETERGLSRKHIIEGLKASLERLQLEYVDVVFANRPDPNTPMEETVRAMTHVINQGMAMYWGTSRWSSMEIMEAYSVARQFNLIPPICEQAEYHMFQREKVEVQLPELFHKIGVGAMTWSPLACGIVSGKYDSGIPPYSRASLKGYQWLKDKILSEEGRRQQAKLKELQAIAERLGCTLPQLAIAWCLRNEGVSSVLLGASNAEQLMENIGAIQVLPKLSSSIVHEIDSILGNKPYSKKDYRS
Sequence of Dual specificity protein phosphatase 6 (Homo sapiens) (Q16828 whole entry, looked up): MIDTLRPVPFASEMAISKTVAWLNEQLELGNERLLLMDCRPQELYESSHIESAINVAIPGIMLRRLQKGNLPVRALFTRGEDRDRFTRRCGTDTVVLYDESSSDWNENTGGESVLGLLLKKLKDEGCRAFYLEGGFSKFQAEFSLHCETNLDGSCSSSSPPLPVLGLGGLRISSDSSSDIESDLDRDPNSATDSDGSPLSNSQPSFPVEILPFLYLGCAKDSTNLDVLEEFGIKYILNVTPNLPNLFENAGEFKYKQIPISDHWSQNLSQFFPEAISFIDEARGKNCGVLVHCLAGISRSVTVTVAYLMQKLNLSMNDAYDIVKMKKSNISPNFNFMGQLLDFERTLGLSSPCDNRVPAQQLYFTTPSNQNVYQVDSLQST

As to `O=S(=O)(O)c1nc2ccccc2n1Cc1ccc(Cl)cc1Cl`, the cell count in test [1] was determined as 405. For the same compound, the inhibition in test [1] is -4.7% (inactive); in test [2] it was -102% (inactive); in test [4] it was 20.8% (inactive); in test [9], 27.2% (inactive). The nuclei count in [2] was 149%. The results for the z-score in [3] (setting [10]), in [3] (setting [11]) and in test [3] (setting [12]) were -0.945, 0.195 and -1.66, respectively. Further, the fluorescence slope in [5] was -0.337 (inactive). In [6], the NADPH fluorescence slope was -1.5e-05 (inactive). The slope in [7] is 0.00557 (inactive). In test [8], the compound was classed as inactive.

For `COC(=O)CSC1=C(C#N)C(=O)NC2(CCCCC2)S1`, the cell count in test [1] was 573. For the same compound, the inhibition was -10.7% (inactive) in test [1], -35.3% (inactive) in [2], -11.5% (inactive) in [4] and -6.72% (inactive) in test [9]. Moreover, the nuclei count in test [2] was 154%. The z-score in test [3] (setting [10]) was -0.563; in test [3] (setting [11]), 0.765; in test [3] (setting [12]) it was 0.767. In addition, the fluorescence slope in test [5] was -0.493 (inactive). Moreover, the NADPH fluorescence slope in test [6] was -4.7e-05 (inactive). Also, in test [7], the slope was 0.00592 (inactive). The compound was classed as inactive in test [8].

For the compound `COc1cc([C@@H]2[C@H]3CNCC=C3C(C#N)=C(N)C2(C#N)C#N)ccc1OC(C)C`, the cell count in test [1] was found to be 520. The inhibition is -3.4% (inactive) in test [1], -13.2% (inactive) in test [2], 2.46% (inactive) in test [4] and -1.69% (inactive) in [9]. Also, in test [2], the nuclei count was 156%. Besides, the z-score is -0.404 in test [3] (setting [10]), -0.17 in test [3] (setting [11]) and -2.38 in [3] (setting [12]). Besides, in test [5], the fluorescence slope is -0.251 (inactive). In addition, the NADPH fluorescence slope in test [6] is 7.5e-06 (inactive). The slope in test [7] was 0.00559 (inactive). For the same compound, the compound was classed as inactive in [8].

As to `CCOC(=O)C1CCCN(c2nc3ccccc3nc2C(C#N)C(=O)OCCOC)C1` (centres undefined), in test [1], the cell count was 542. For the same compound, the inhibition in test [1] is -14.7% (inactive); in test [2], -102% (inactive); in test [4], 4.72% (inactive); in test [9], 6.3% (inactive). In test [2], this compound showed a nuclei count of 160%. Also, the z-score in test [3] (setting [10]) was 0.574; in test [3] (setting [11]), 2.29; in test [3] (setting [12]), -0.983. For the same compound, the fluorescence slope in test [5] was -0.48 (inactive). Besides, the NADPH fluorescence slope in [6] is -4.8e-05 (inactive). Further, in test [7], the slope was 0.0042 (inactive). In test [8], the outcome is “active; weak signal in gallbladder and intestine”.

Consider `N#Cc1ccc(-c2ccco2)nc1SCC(=O)c1ccc(Cl)cc1`, for which, in test [1], the cell count was 431. The inhibition was 0% (inactive) in test [1], -80.7% (inactive) in test [2], 7.83% (inactive) in test [4] and -1.61% (inactive) in [9]. The nuclei count in test [2] was found to be 138%. For the same compound, the z-score in test [3] (setting [10]) was -1.49; in test [3] (setting [11]), -0.417; in test [3] (setting [12]) it was 1.23. Moreover, the fluorescence slope in test [5] is -0.288 (inactive). In addition, the NADPH fluorescence slope in [6] is -2.9e-05 (inactive). Besides, in [7], the slope was 0.00718 (inactive). In addition, the compound was called inactive in test [8].

`Cc1ccc2[nH]c3c(c2c1)CCCC3C(N)=O` (centres undefined): the cell count in test [1] was 548. The inhibition was -27.5% (inactive) in test [1], -103% (inactive) in [2], -16.8% (inactive) in test [4] and 3.14% (inactive) in test [9]. Besides, the nuclei count in test [2] came to 183%. For the same compound, the z-score in test [3] (setting [10]) is -1.12; in [3] (setting [11]), 0.929; in test [3] (setting [12]) it was -1.27. The fluorescence slope in [5] was -0.508 (inactive). For the same compound, in test [6], the NADPH fluorescence slope was -2.9e-05 (inactive). Moreover, the slope in test [7] is 0.00527 (inactive). The compound was called inactive in [8].

`Nc1nonc1-c1noc(N2CCOCC2)n1`: in test [1], the cell count was found to be 306. For the same compound, the inhibition in test [1] is -10.9% (inactive); in test [2] it was -42.1% (inactive); in [4], -12.3% (inactive); in test [9], 17.1% (inactive). Moreover, in [2], the nuclei count came out at 106%. The z-score is 0.592 in test [3] (setting [10]), 0.125 in test [3] (setting [11]) and 0.227 in [3] (setting [12]). In addition, in [5], the fluorescence slope was -0.281 (inactive). The NADPH fluorescence slope in [6] was 1e-05 (inactive). For the same compound, in test [7], the slope is 0.00528 (inactive). Moreover, in [8], the call was inactive.

Consider `CC1(C)CC(=O)C(C=NCCN2CCN(C(=O)C34CC5CC(CC(C5)C3)C4)CC2)=C(O)C1`, for which the cell count in test [1] worked out at 573. Besides, the inhibition in test [1] was -4.4% (inactive); in [2], -174% (inactive); in [4], 3.97% (inactive); in test [9], 4.48% (inactive). This compound displayed a nuclei count in test [2] of 144%. Also, the figures for the z-score in [3] (setting [10]), in [3] (setting [11]) and in [3] (setting [12]) were -0.458, 0.612 and -0.352, respectively. In [5], the fluorescence slope was -0.493 (inactive). Further, the NADPH fluorescence slope in test [6] was -5.1e-05 (inactive). Also, in test [7], the slope is 0.00469 (inactive). In addition, in [8], the result was inactive.

Turning to `CCN(CC)CCNc1nc(-c2ccco2)c2c(c1C#N)CC(C)(C)OC2`, in test [1], the cell count stood at 580. Also, the inhibition in test [1] is -4.5% (inactive); in [2], 12.3% (inactive); in [4] it was 9.82% (inactive); in test [9], 47.8% (inactive). The compound further came in with a nuclei count in [2] of 110%. Further, the results for the z-score in [3] (setting [10]), in [3] (setting [11]) and in test [3] (setting [12]) were 0.832, 0.195 and 0.416, respectively. For the same compound, the fluorescence slope in [5] is -0.379 (inactive). Besides, the NADPH fluorescence slope in test [6] is 1.9e-06 (inactive). For the same compound, the slope in test [7] is 0.00425 (inactive). The compound was called inactive in [8].

Consider `COc1ccc2c(c1OC)C(=O)N1c3ccccc3SC21` (centres undefined), for which the cell count in [1] is 540. The inhibition is -6% (inactive) in test [1], -54.8% (inactive) in test [2], 2.46% (inactive) in test [4] and 20.5% (inactive) in test [9]. The compound also showed a nuclei count in test [2] of 205%. For the same compound, the z-score in test [3] (setting [10]) was -1.05; in test [3] (setting [11]) it was 0.152; in test [3] (setting [12]) it was 0.534. The fluorescence slope in test [5] was -0.361 (inactive). In addition, the NADPH fluorescence slope in [6] was 1.2e-05 (inactive). Further, in [7], the slope was 0.00516 (inactive). Moreover, the outcome in test [8] was inactive.

Turning to `CCCCCCc1cc2cc(C(=O)NC)c(=N)oc2cc1O`, the cell count in test [1] was determined as 346. Also, the inhibition was -2% (inactive) in test [1], -68.8% (inactive) in test [2], 13.2% (inactive) in [4] and -9.65% (inactive) in [9]. In addition, in [2], the nuclei count stood at 90.1%. The z-score in test [3] (setting [10]) was -0.814; in test [3] (setting [11]), 2.52; in test [3] (setting [12]), -2.41. Besides, the fluorescence slope in test [5] is -0.446 (inactive). In addition, the NADPH fluorescence slope in test [6] was -6.7e-05 (inactive). Besides, the slope in test [7] is 0 (inactive). The compound was called inactive in test [8].

As to `CNS(=O)(=O)c1cccc2nsnc12`, the cell count in test [1] was found to be 592. The inhibition in test [1] was -20.7% (inactive); in test [2], -98.5% (inactive); in test [4], -15% (inactive); in test [9], 11.1% (inactive). Besides, in test [2], the nuclei count is 141%. Besides, the z-score in test [3] (setting [10]) is -1.23; in [3] (setting [11]), 0.529; in [3] (setting [12]) it was 1.87. Besides, the fluorescence slope in test [5] is -0.51 (inactive). The NADPH fluorescence slope in test [6] is -3.5e-05 (inactive). Also, the slope in [7] was 0.005 (inactive). In test [8], the outcome was inactive.

For `CC(C)C1Cc2c(sc3c2c(=O)n(-c2ccccc2)c2nncn32)CO1` (centres undefined), in [1], the cell count was 603. Moreover, the inhibition was -21.3% (inactive) in test [1], -90.9% (inactive) in test [2], 3.56% (inactive) in test [4] and -0.205% (inactive) in test [9]. The same compound had a nuclei count in [2] of 179%. Besides, the z-score in test [3] (setting [10]) is -0.575; in test [3] (setting [11]), -0.884; in [3] (setting [12]), 1.06. In addition, the fluorescence slope in [5] was -0.379 (inactive). Also, in test [6], the NADPH fluorescence slope was -5.4e-05 (inactive). Moreover, in [7], the slope was 0.00589 (inactive). Moreover, in [8], the compound was called inactive.
